# According to publication PMC11293135 (Journal of Nanobiotechnology, 2024):
# Structures can show the parent of a compound that is named as a salt.
# How the values were obtained:
# 4T1 cells = experiment: In vitro cytotoxicity, CCK-8 assay; type: cell-based, murine; settings: concentrations up to 50 μM, three days
# Summary of the method: (§1)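 4T1 and HC11 cells were grown in RPMI-1640 with 10% FBS at 37 °C and 5% CO2. Cells were exposed to the azido-sugar test compound at 0–50 μM for 3 days. Viability was read by CCK-8.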
# HC11 cells = experiment: In vitro cytotoxicity, CCK-8 assay; type: cell-based, mouse; settings: concentrations up to 50 μM, three days
# Summary of the method: as §1
# DCs from TDLNs = experiment: DC maturation in TDLNs by flow cytometry; type: in vivo, BALB/c mice; settings: mean ± SD, n = 5
# Summary of the method: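 Female BALB/c mice (5–6 weeks) received 1.0 × 10^6 4T1 cells s.c. in the flank. Once tumors reached ~150 mm3, click groups got azido-sugar 40 mg/kg i.p. daily for 3 days and others got PBS. All groups then received 5 mg/kg i.v. every 7 days (n = 5). TDLNs were digested with collagenase IV (37 °C, 1 h) and strained at 70 μm. Mature DCs were gated CD40+CD80+MHC II+CCR7+. Mean ± SD reported.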
# 4T1 tumor-bearing mice [1] = experiment: Treatment-related toxicity; type: in vivo, BALB/c mice; settings: 5 mg/kg
# Summary of the method: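 Female BALB/c mice bearing ~150 mm3 s.c. 4T1 tumors were split into 5 groups (n = 5). Click groups were pretreated with azido-sugar 40 mg/kg i.p. daily for 3 days; others received PBS. Treatments at 5 mg/kg i.v. were given every 7 days. Body weight was recorded every 2 days for 14 days. Major organs were fixed in 4% paraformaldehyde, paraffin-embedded, and H&E stained.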
# PD-L1 = settings: DOX treatment; ref [41], [42]; cited from earlier work
# 4T1 tumor-bearing mice [2] = experiment: In vivo MR-T1 mapping imaging; design: species or system BALB/c mice; settings: by 3 h post-injection, 1 mg/kg i.v., n = 3
# Summary of the method: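 4T1 flank tumors were raised in female BALB/c mice (1.0 × 10^6 cells s.c.), n = 3 per group. The click group received azido-sugar 40 mg/kg i.p. once daily for 3 days; the other groups received PBS. Mice were then injected i.v. with 150 μL (1 mg/kg) of Gd probe or Gd-DOTA. T1 mapping was done before injection and at 1, 2, 3 and 4 h, and tumor 1/T1 values were quantified.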
smiles,measurement,setting,value
"CC(=O)OC[C@H]1OC(OC(C)=O)[C@@H](NC(=O)CN=[N+]=[N-])[C@@H](OC(C)=O)[C@@H]1OC(C)=O (stereo partly shown) [Ac4ManNAz, tetraacetyl-N-azidoacetylmannosamine]",Cytotoxicity to 4T1 cells,4T1 cells,no significant harm
same,Cytotoxicity to HC11 cells,HC11 cells,no significant harm
"COc1cccc2c1C(=O)c1c(O)c3c(c(O)c1C2=O)C[C@@](O)(C(=O)CO)C[C@@H]3O[C@H]1C[C@H](N)[C@H](O)[C@H](C)O1 [DOX, Doxorubicin hydrochloride]",MHC-II expression in TDLNs,DCs from TDLNs,45.04 ± 1.85%
same,Body weight change,"4T1 tumor-bearing mice [1]; measured every two days for 14 days, n = 5",severe weight loss
same,H&E analyses on major organs compared to PBS-treated mice,4T1 tumor-bearing mice [1]; end of antitumor study,substantial damage
same,PD-L1 expression of 4T1 cells,PD-L1,elevation in PD-L1 expression
O=C([O-])CN1CCN(CC(=O)[O-])CCN(CC(=O)[O-])CCN(CC(=O)[O-])CC1.[Gd+3] [Gd-DOTA],Tumor MR signal,4T1 tumor-bearing mice [2],returned to baseline levels
